Assay results collected from several papers.
Each line is one published result; the experiments were not run side by side.
Organism: Escherichia coli
Effect on: microbial killing

| SMILES | method | cells | strain | time | MBC |
| --- | --- | --- | --- | --- | --- |
| CNC1=C([N+](=O)[O-])C2(C(=O)Nc3ccccc32)C2=C(O1)C(=O)c1ccccc1C2=O (stereo not drawn) | – | – | ATCC25922 | – | ≤ 500 µg/mL |
| CCn1cc(C(=O)O)c(=O)c2cc(F)c(N3CCNCC3)cc21 | broth dilution | ATCC 8739 | ATCC8739 | – | 1 µM |
| COc1c(C)c(OC(=O)c2ccc(C)cc2)c(C)c(O)c1C(=O)/C=C/c1ccccc1 | broth dilution | – | ATCC25922 | – | > 5000 µg/mL |
| N#CC(=Cc1cn(-c2ccccc2)nc1-c1ccccc1)C1=NC(=O)CS1 | broth dilution | – | – | – | 0.25 µg/mL |
| O=c1[nH]cc(F)c(=O)[nH]1 | broth dilution | – | – | 48 h | > 32 µg/mL |
| CN[C@H](CC(C)C)C(=O)N[C@H]1C(=O)N[C@@H](CC(N)=O)C(=O)N[C@H]2C(=O)N[C@H]3C(=O)N[C@H](C(=O)N[C@H](C(=O)O)c4cc(O)cc(O)c4-c4cc3ccc4O)[C@H](O)c3ccc(c(Cl)c3)Oc3cc2cc(c3O[C@@H]2O[C@H](CO)[C@@H](O)[C@H](O)[C@H]2O[C@H]2C[C@](C)(N)[C@H](O)[C@H](C)O2)Oc2ccc(cc2Cl)[C@H]1O | broth dilution | ATCC 8739 | ATCC8739 | – | > 128 µM |
| COc1c(C)c(OC)c(C(=O)/C=C/c2ccccc2)c(OC)c1C | broth dilution | – | ATCC25922 | – | > 5000 µg/mL |
| CO[C@H]1O[C@H](COC(c2ccccc2)(c2ccccc2)c2ccccc2)[C@@H](OC(=O)c2ccc(C(C)(C)C)cc2)[C@H](OC(=O)c2ccc(C(C)(C)C)cc2)[C@H]1OC(=O)c1ccc(C(C)(C)C)cc1 | broth dilution | – | – | – | 16 µg/mL |
| O=C(O)c1cn(C2CC2)c2cc(N3CCNCC3)c(F)cc2c1=O | broth dilution | – | – | – | 0.25 µg/mL |
| COc1cc(Cc2cnc(N)nc2N)cc(OC)c1OC | broth dilution | – | – | 48 h | > 32 µg/mL |
| N#CC(=Cc1ccccc1O)C1=NC(=O)C(=Cc2cn(-c3ccccc3)nc2-c2ccccc2)S1 | broth dilution | – | – | – | 0.5 µg/mL |
| COc1c(C)c(OC(=O)c2ccccc2)c(C)c(O)c1C(=O)/C=C/c1ccccc1 | broth dilution | – | ATCC25922 | – | > 5000 µg/mL |
